Test results reported in ChEMBL document CHEMBL4513216, “Probing the Open Global Health Chemical Diversity Library for Multistage-Active Starting Points for Next-Generation Antimalarials” (ACS Infect Dis, 2020).

Experiment: Toxicity liver stage against HepG2, at 10uM
Assay type: cell-based
Design: test concentration 10 uM, cell line HepG2-A16-CD81EGFP
Details: human, HepG2-A16-CD81EGFP cells; read-out: INHIBITION
In short: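 Uninfected HepG2-A16-CD81EGFP cells, 3 × 10^3 per well, 1536-well, plated on prespotted compound at 10 μM final, parasite-free screening media added to match infected plates; puromycin 10 μM positive, DMSO 0.5% negative; run in parallel with 48 h PbLuc assay at 37 °C, 5% CO2; viability by CellTiter-Glo luminescence, normalized to controls.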

Structure (SMILES)	cytotoxicity at 10 µM [%]
CCN(CC(=O)NC(C)C)S(=O)(=O)N1CCCCCC1	2.37
CCN(CC)C[C@H]1CN2CC[C@H]1C[C@@H]2CNC(=O)Nc1ccsc1	-17.8
Cc1ccccc1CSc1ncccc1C(=O)N(C)C	-7.24
COc1ccc(C(=O)N(CCO)Cc2ccccc2)c(OC)n1	3.33
O=C(c1cccnc1SCc1ccccc1)N1CCOCC1	4.74
O=C(N[C@H]1CCCC[C@@H]1O)c1cccc(-c2nc3ccccc3[nH]2)c1	-3.65
COCC(=O)N1CCC(=O)N(C2CCCC2)Cc2cc(F)ccc21	-3.3
O=C(COc1coc(CN2CCCC2)cc1=O)Nc1cc(Cl)ccc1Cl	-1.71
CCOC(=O)CCC(=O)N1CC(c2nc(Cc3ccccc3)no2)C1	-2.42
O=C(NCCN1CCOCC1)c1cc2c(s1)CCN2Cc1cccnc1	-7.98
CC(C)NC(=O)[C@H]1CCS(=O)(=O)[C@@H]2CN(c3ncc(F)cn3)C[C@H]12	-136
CC(C)N(C)C(=O)C1=NOC2(CCN(C(=O)c3ccnnc3)C2)C1 (stereo unspecified)	-119
Cc1noc([C@@H]2C[C@H]3OCC[C@H]3N(S(=O)(=O)N(C)C)C2)n1	-122
Cc1nc(CN2CCO[C@H]3CN(C(=O)Cc4cccs4)C[C@H]32)cs1	-124
Cc1nc(C(=O)N2C[C@@H]3COC[C@]3(COCc3cccnc3)C2)cs1	-1.92
COc1cc2[nH]c(C(=O)O)cc2c(OC)c1C	-1.51
Cc1ccc(CN(C)CC2(O)CCCN(C)C2)o1 (stereo unspecified)	-8.08
CCn1nc(C)c2nc(C(C)C)nc(NCCCn3ccnc3)c21	10.8
CCn1cc(Br)c(C(=O)NCc2cnn(C)c2)n1	-11.9
Nc1nc(N)c2c(n1)OC1(CCN(C(=O)CC3CCNCC3)CC1)C2	5.41
CN(C)c1cc(C2CCCN2C(=O)c2noc3c2CCCC3)ccn1 (stereo unspecified)	9.13
Cc1ccc(C(=O)N2CCOC(c3ncc(CN(C)C)[nH]3)C2)cc1F (stereo unspecified)	0.388
CCN1C(=O)CC[C@@H]2N(C(=O)CCn3nccc3C)CCCC[C@@]21C	-3.41

Structure (SMILES)	cytotoxicity at 10 µM [%]
CNc1cc(C)nc(C2COCCN2CCOc2ccc(F)cc2)n1 (stereo unspecified)	3.18
Cc1ncc(CN2CCc3nc4cc(C(C)(C)C)nn4c(O)c3C2)n1C	8.62
O=C(C1CCC1)N1CCC(c2ncc3c(n2)CCNC3)CC1	-25.1
Cc1ccc(-n2c(SCC(=O)O)nnc2-c2ccccc2)cc1	-19.3
CN1CC(=O)N(C2CCNCC2)Cc2c(NC3CCC3)ncnc21	3.9
CN(C(=O)OC(C)(C)C)C1CCN(C(=O)c2ccc(Cl)o2)C1 (stereo unspecified)	-42.5
O=C(CN1CCCCCC1=O)NC1CCc2nccn2C1 (stereo unspecified)	2.8
Fc1cccc(C(NCc2ncc[nH]2)c2ccccn2)c1 (stereo unspecified)	3.95
C[C@H](O)c1cnn(-c2ccccc2)c1	0.503
COC(C)c1noc(CN(C)c2nccnc2C#N)n1 (stereo unspecified)	0.462
CC(CNC(=O)NCc1ccco1)N1CCc2sccc2C1 (stereo unspecified)	-11.5
CNC(=O)N(C)CC1(c2ccc(Br)cc2)CC1	-9.6
COCCCn1ccc(NC2CCOCC2)n1	3.31
Cn1ccc2c(C(=O)NCC3(C(N)=O)CCOCC3)cccc21	-1.21
CCOc1ccnc(N2CCCN(c3nc(CC)ns3)CC2)n1	1.19
CC(=O)N(C)CC(=O)NC1(c2ccc(Br)cc2)CC1	-10.7
c1ccc(Cc2noc(CN3CCCC3C3CCCCC3)n2)cc1 (stereo unspecified)	11.9
CCNC(=O)CN1CCOC(c2ccccc2C(F)(F)F)C1 (stereo unspecified)	3.09
Cn1nnnc1SC1CCCN(c2cccc(F)c2)C1=O (stereo unspecified)	3.85
Cc1cc(CN2CCc3nn(C)c(=O)cc3C2)no1	-9.01
CCc1nc(CCNC(=O)Nc2cccc(C(=O)NC)c2C)cs1	-11.2
Cc1cc(NC2CCc3nc(C)nn3C2)n2ncnc2n1 (stereo unspecified)	-6.29
CC(=O)c1c(F)cccc1N1CCC(C(N)=O)CC1	6.75

Structure (SMILES)	cytotoxicity at 10 µM [%]
Cc1nc(CC(=O)N2CCN(Cc3ccc(C#N)cc3)CC2)cs1	1.91
Cc1noc(CCCC(=O)N(CCC(=O)O)Cc2ccc(F)c(F)c2)n1	-11.3
Cc1n[nH]c(C)c1NC(=O)Nc1cccnc1N1CCCC1	-14
CC1CCN(S(=O)(=O)NC2CCCCNC2=O)CC1 (stereo unspecified)	14
CC(C)(C)CC(=O)NCC(=O)Nc1ccn(Cc2ccncc2)n1	13.2
CCc1sc(C(=O)Nc2cnn(CC(=O)NC3CC3)c2)cc1C	-2.17
N#Cc1ccnc(N2CCN(C(=O)c3ccc4c(c3)CCO4)CC2)c1	-5.75
COC(=O)NC1(C(=O)Nc2ccc(-c3ncc[nH]3)cc2)CCCC1	-14.4
CC(C)COCCCNC(=O)NC(C)c1ccc(-n2cncn2)cc1 (stereo unspecified)	2.42
Cc1ccccc1CS(=O)(=O)CC(=O)N(C)Cc1cccc(F)c1	4.8
Cc1cccc(CN(Cc2ccccn2)S(=O)(=O)N(C)C(C)C)c1	-5.02
CC(C)(C)OC(=O)N1CSC[C@@H]1C(=O)NCc1cccc(C#N)c1	-5.88
CC(C)OCCC(=O)Nc1ncn(CC(=O)N2CCCCCC2)n1	-1.61
CC(=O)N1CCN(C(=O)NCCCN(C)S(C)(=O)=O)CC1	-7.33
Cc1cc(C(=O)N2CCCC2)ccc1NCCO	-3.87
O=C(CCn1c(=O)oc2ccccc21)NCC(O)c1ccc(F)c(F)c1 (stereo unspecified)	-12.5
Cc1ccc(C)c(Sc2nccn(C)c2=O)c1	6.43
C=C(C)CNC(C)c1ccc(S(C)(=O)=O)c(F)c1 (stereo unspecified)	0.563
CC(CNC(=O)N1CCN(CC(F)F)CC1)Cc1cccs1 (stereo unspecified)	-4.92
CSCC(C)(O)CNC(=O)c1ccc(Br)cc1C (stereo unspecified)	1.57
Cn1cc(Br)c(=O)c(NS(=O)(=O)c2ccc(F)cc2)c1	-8.87
CC(CN1CCOCC1)NC(=O)N(C)Cc1ccc(Cl)s1 (stereo unspecified)	7.21
CC(C)Oc1ncc(C(=O)N2CCC(NC(=O)C3CC3)CC2)cc1Cl	-20.8

Structure (SMILES)	cytotoxicity at 10 µM [%]
Cc1ccc(N2CCCN(C(=O)c3cc(Cl)c[nH]3)CC2)nn1	-9.12
Cc1nc(C)n(CC2CN(CC(=O)Nc3cccnc3)CCO2)n1 (stereo unspecified)	-12
Cc1cn(CC(=O)N(C)Cc2cccc3ncccc23)c(=O)[nH]c1=O	14.2
Cc1cccnc1CN1CCN(c2noc(-c3ccccc3)n2)CC1	8.09
COCc1cc(CNCc2c(C)n(CC(N)=O)c3ccccc23)n[nH]1	-0.31
CC(=O)c1cnc(NCCc2csc(-c3cnccn3)n2)nc1C	6.09
CCNC(=O)[C@@H]1C[C@H](N)CN1C(=O)C1(c2ccc(OC)cc2)CCCC1	5.67
Cc1ccoc1C(=O)N1CCC(n2cc(-c3ccsc3)nn2)CC1	5.02
c1cncc(C[C@@H]2CC[C@H](CN3CCCOCC3)O2)c1	2.13
COc1ccc(-n2c(CCC(=O)O)nc3ccccc32)cc1CO	-0.334
COCc1noc(CCNC(=O)c2ccc(C3CCCO3)s2)n1 (stereo unspecified)	3.19
CN1CCN(Cc2cnc(S(=O)(=O)CC3CC3)n2CC2CCCO2)CC1 (stereo unspecified)	-2.87
COc1ccccc1-n1cc(C(=O)NCCCn2ccnn2)cn1	-6.01
Cc1cnc(C)c(N2CC[C@H](N3CCOCC3)[C@H](CCCO)C2)n1	6.12
Cn1ncc(N2CCC(CNC(=O)[C@@H](N)c3ccccc3)CC2)cc1=O	4.18
O=C(c1ccc(=O)[nH]c1)N1CCCC2(C=Cc3ccccc3O2)CC1 (stereo unspecified)	12.5
Cc1cccc(CN(C(=O)CS(C)(=O)=O)C(C)C)c1	1.68
CCCN1CC2(CCN(c3ccc(C(C)=O)cn3)CC2)CC1C(=O)O (stereo unspecified)	-0.909
CCC/C=C/c1ccc(CN2CCN(C)CC2)cn1	-8.61
COC(=O)CCC(=O)NCc1cccnc1N1CCc2ccccc2C1	-8.09
COc1cccc2c1OCC(CNC(=O)Cc1c(C)nc(N)nc1C)C2 (stereo unspecified)	-140
COCCN(C)CCN1CC2(CCN(C3CCCNC3)CC2)OC1=O (stereo unspecified)	2.28
CCN1CC(C(=O)N2CCC(Oc3ccccc3Cl)CC2)CC1=O (stereo unspecified)	-22.4

Structure (SMILES)	cytotoxicity at 10 µM [%]
CN(CCc1ccccc1)Cc1cc(C(=O)N2CCN(C)C(=O)C2)no1	-11.6
Cc1nccn1C1CCCN(C(=O)c2sccc2-n2cnnn2)C1 (stereo unspecified)	-12.2
CCN1CC(C(=O)NCc2ccnc(-n3cccn3)c2)CC1=O (stereo unspecified)	-9.3
CCc1nc(CC(=O)N2CCn3c(CC)nnc3C2)cs1	-11.4
Cc1cc(C(=O)NCCN2CCCC(C)C2)nn1C (stereo unspecified)	-2.79
Cc1cnn(CC(C)NCc2csc(-c3ccco3)n2)c1 (stereo unspecified)	3.44
COCCN1CCN(Cc2c(C3CCNCC3)[nH]c3ncccc23)CC1	-23.2
Cc1nn(C)c(Cl)c1CNCc1cccnc1N1CCCCC1	-145
O=C(NCc1ccccn1)[C@]12COC[C@H]1CN(Cc1ccccc1F)C2	6.81
Cc1nc2sccn2c1CN(CCCN(C)C)Cc1ccccn1	3.38
O=C(C1CCCO1)N1CCCn2c(nnc2Cn2ccnc2)C1 (stereo unspecified)	15.7
FC1(F)CCN(Cc2ccncc2)CC12CCN(c1cnccn1)C2 (stereo unspecified)	3.19
CCOCC(=O)N1CCC2(CC1)COC(COCc1ccccn1)C2 (stereo unspecified)	-127
O=C(O)c1c(-c2ccncc2)ncc2c1CCN(C1CCOC1)C2 (stereo unspecified)	15
Cc1nc(COCc2cnc3n2CCN(C2CCC2)C3C)cs1 (stereo unspecified)	-3.82
CC(C)c1nn(C)c(N(C)C)c1CNC1CCOc2c(F)cccc21 (stereo unspecified)	-1.99
CC(C)N(C)Cc1cnc2n1CCN(C(=O)Cc1ccsc1)C2	-118
COc1cccc(C=CCCN2CCCN(C(C)=O)CC2)c1	6.67
O=C1OCCN1CC(=O)N1C[C@@H]2CC[C@H]1CN(C(=O)c1ccccc1)C2	5.46
